What was measured:
[1] = molecular target: Metabotropic glutamate receptor 5 (Rattus norvegicus) (UniProt P31424); assay: Potentiation of rat mGluR5 receptor stably expressed in HEK293 cells assessed as fold shift in glutamate concentration response curve at 10 uM relative to control; assay type: cell-based
How it was run: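 HEK293 cells stably expressing rat mGlu5 were loaded with Fluo-4AM. Compound at 10 µM, or vehicle, was added, and a glutamate concentration-response curve followed 140 s later. The fold leftward shift of the glutamate curve was read from calcium fluorescence. Values are means of three independent experiments in triplicate.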

[2] = molecular target: Metabotropic glutamate receptor 5 (Rattus norvegicus) (UniProt P31424); assay: Positive allosteric modulation of rat mGluR5 stably expressed in HEK293 cells assessed as increase in intracellular calcium level by Fluo-4AM dye-based fluorescence assay relative to glutamate; assay type: functional, cell-based
[3] = molecular target: T1, Metabotropic glutamate receptor 5 (Rattus norvegicus, UniProt P31424); assay: Positive allosteric modulation of rat mGluR5 stably expressed in HEK293 cells assessed as increase in intracellular calcium level by Fluo-4AM dye-based fluorescence assay; assay type: functional, cell-based; settings: read-out: EC50
How it was run: (§1)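 HEK293 cells stably expressing rat mGlu5 (low receptor density line), 15,000 cells/well, grown overnight at 37°C/5% CO2. Loaded with Fluo-4AM for 50 min at 37°C in HBSS with 20 mM HEPES, 2.5 mM probenecid, pH 7.4. Triple add: compound, then EC20 glutamate 140 s later, then EC80 glutamate 60 s later. Calcium fluorescence read over time. Values are means of ≥3 independent experiments run in duplicate or triplicate.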

[4] = molecular target: T1, Metabotropic glutamate receptor 5; assay: Agonist activity at rat mGluR5 stably expressed in HEK293 cells assessed as increase in intracellular calcium level by Fluo-4AM dye-based fluorescence assay relative to glutamate; assay type: cell-based; settings: read-out: Efficacy
How it was run: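 HEK293 cells stably expressing rat mGlu5 (low receptor density), 15,000 cells/well, grown overnight, then loaded with Fluo-4AM for 50 min at 37°C in HBSS/20 mM HEPES/2.5 mM probenecid, pH 7.4. Triple-add protocol: compound, then glutamate EC20 140 s later, then EC80 60 s later. Fluorescence read over time. At least three independent runs in duplicate or triplicate; response given as % of glutamate maximum.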

[5] = molecular target: T1, Metabotropic glutamate receptor 5; assay: Agonist activity at rat mGluR5 stably expressed in HEK293 cells assessed as increase in intracellular calcium level by Fluo-4AM dye-based fluorescence assay; assay type: cell-based; how it was run: as §1

Metabotropic glutamate receptor 5 (Rattus norvegicus), sequence (P31424 21-1203 limits assumed): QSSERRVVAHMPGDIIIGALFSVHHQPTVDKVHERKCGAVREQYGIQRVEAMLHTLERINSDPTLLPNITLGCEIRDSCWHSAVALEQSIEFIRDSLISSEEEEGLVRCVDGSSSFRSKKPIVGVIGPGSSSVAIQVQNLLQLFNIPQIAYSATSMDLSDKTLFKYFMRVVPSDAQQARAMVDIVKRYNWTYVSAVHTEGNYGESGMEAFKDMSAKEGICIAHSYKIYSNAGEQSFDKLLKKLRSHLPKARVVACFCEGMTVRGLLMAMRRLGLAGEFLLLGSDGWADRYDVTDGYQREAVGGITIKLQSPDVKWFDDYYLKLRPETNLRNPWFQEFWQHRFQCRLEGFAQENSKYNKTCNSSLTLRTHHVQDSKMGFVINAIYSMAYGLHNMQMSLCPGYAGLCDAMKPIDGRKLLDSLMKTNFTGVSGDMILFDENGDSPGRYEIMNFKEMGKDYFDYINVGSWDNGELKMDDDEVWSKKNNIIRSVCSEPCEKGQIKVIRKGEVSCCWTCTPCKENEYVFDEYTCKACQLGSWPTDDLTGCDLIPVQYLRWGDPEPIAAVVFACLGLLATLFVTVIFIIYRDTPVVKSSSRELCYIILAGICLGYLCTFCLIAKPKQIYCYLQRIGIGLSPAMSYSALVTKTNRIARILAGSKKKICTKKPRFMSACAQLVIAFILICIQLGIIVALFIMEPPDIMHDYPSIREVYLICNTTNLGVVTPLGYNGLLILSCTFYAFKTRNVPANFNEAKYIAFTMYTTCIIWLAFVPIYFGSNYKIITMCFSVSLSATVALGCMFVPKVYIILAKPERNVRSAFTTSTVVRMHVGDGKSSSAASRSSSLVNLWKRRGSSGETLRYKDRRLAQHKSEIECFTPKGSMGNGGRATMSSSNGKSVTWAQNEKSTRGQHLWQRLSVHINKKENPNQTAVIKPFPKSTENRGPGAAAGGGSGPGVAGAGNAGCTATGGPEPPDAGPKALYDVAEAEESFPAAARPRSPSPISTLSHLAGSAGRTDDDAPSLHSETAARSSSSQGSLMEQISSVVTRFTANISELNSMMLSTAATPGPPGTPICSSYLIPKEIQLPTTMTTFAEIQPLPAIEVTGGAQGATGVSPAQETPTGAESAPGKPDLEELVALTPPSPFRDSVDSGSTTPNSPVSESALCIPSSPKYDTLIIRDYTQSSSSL
T1 sequence (P31424 whole entry): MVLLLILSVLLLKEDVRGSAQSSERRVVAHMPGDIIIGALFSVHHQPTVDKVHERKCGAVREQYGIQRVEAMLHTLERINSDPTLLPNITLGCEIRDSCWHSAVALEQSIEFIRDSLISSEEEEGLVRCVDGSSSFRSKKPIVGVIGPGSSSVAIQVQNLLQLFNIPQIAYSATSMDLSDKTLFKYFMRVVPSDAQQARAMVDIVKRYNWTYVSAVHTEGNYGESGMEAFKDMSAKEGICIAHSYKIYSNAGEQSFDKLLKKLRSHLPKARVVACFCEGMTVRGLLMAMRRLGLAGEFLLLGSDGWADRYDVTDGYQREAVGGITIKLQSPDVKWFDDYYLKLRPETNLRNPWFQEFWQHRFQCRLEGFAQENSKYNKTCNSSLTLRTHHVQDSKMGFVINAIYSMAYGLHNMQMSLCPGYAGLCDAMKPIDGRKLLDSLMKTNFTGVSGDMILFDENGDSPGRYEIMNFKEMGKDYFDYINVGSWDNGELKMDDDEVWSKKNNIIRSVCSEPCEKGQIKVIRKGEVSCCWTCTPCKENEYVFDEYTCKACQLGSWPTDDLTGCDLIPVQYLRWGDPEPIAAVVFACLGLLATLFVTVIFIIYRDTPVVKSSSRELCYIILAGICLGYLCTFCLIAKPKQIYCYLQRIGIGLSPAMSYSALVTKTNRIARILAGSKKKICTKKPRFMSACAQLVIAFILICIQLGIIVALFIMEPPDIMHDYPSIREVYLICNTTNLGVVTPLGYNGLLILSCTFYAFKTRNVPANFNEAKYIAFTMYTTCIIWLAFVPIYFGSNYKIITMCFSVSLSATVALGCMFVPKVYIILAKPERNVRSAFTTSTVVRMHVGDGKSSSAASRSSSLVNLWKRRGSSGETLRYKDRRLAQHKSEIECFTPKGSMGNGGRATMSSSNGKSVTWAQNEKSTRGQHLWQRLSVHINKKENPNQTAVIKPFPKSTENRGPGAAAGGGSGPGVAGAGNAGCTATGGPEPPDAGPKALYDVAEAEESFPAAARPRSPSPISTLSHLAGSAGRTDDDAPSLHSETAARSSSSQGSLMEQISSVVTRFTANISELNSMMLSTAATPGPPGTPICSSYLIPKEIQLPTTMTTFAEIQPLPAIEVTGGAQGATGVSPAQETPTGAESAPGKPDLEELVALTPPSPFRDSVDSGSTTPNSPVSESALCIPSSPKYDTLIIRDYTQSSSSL

## CC(C)(O)CCNC(=O)c1ccc(C#Cc2cccc(F)c2)cn1
[1]
  fold change (FC): 5.3
[2]
  Efficacy: 61.9%
[3]
  EC50: 136 nM

## Cc1ccc(C#Cc2ccc(C(=O)N[C@H](C)C(C)(C)O)nc2)cc1
[2]
  Efficacy: 63.1%
[3]
  EC50: 107 nM

## C[C@@H](NC(=O)c1ccc(C#Cc2cccc(F)c2)nc1)C(C)(C)O
[4]
  Emax: 26.6%
[5]; read-out: EC50
  EC50: 6.8 µM
[2]
  Efficacy: 64.9%
[3]
  EC50: 80 nM

## CC(C)[C@H](C)NC(=O)c1ccc(C#Cc2cccc(F)c2)cn1
[4]
  Emax: 13.1%
[5]; read-out: EC50
  EC50: 2.22 µM
[2]
  Efficacy: 66.7%
[3]
  EC50: 20.4 nM

## C[C@@H](NC(=O)c1ccc(C#Cc2ccccn2)cn1)C(C)(C)F
[1]
  fold change (FC): 1.5
[2]
  Efficacy: 54.9%
[3]
  EC50: 22.2 nM

## CC1(NC(=O)c2ccc(C#Cc3ccncc3)cn2)COC1
[2]
  Efficacy: 36%
[3]
  EC50: 691 nM

## Cc1cc(C#Cc2cccc(F)c2)cnc1C(=O)N[C@H](C)C(C)(C)O
[1]
  fold change (FC): 2.3
[2]
  Efficacy: 66.4%
[3]
  EC50: 105 nM

## O=C(NCC1CCC1)c1ccc(C#Cc2cccc(F)c2)cn1
[4]
  Emax: 4.7%
[5]; read-out: pEC50 (converted)
  EC50: > 10 µM
[2]
  Efficacy: 68.1%
[3]
  EC50: 84 nM

## C[C@@H](NC(=O)c1ccc(C#Cc2cccc(F)c2)cn1)C(F)(F)F
[1]
  fold change (FC): 1.5
[2]
  Efficacy: 52.1%
[3]
  EC50: 20.8 nM

## C[C@@H](NC(=O)c1ccc(C#Cc2ccccn2)cn1)C(C)(C)C
[4]
  Emax: 24.2%
[5]; read-out: EC50
  EC50: 6.11 µM
[2]
  Efficacy: 63%
[3]
  EC50: 63.3 nM

## C[C@@H](NC(=O)c1ccc(C#Cc2ccc(F)cn2)cn1)C(C)(C)O
[4]
  Emax: 13.5%
[5]; read-out: EC50
  EC50: 1.7 µM
[2]
  Efficacy: 64.6%
[3]
  EC50: 28.2 nM

## Cc1nc(C#Cc2cccc(F)c2)ccc1C(=O)N[C@H](C)C(C)(C)O
[4]
  Emax: 9.2%
[5]; read-out: EC50
  EC50: 1.09 µM
[2]
  Efficacy: 64.9%
[3]
  EC50: 17.1 nM

## C[C@@H](NC(=O)c1ccc(C#Cc2ncccc2F)cn1)C(C)(C)O
[4]
  Emax: 29.2%
[5]; read-out: EC50
  EC50: 3.7 µM
[2]
  Efficacy: 60.6%
[3]
  EC50: 33.8 nM

## CC(C)CNC(=O)c1ccc(C#Cc2cccc(F)c2)cn1
[1]
  fold change (FC): 1.9
[2]
  Efficacy: 58.2%
[3]
  EC50: 28.9 nM

## CC(C)[C@@H](C)NC(=O)c1ccc(C#Cc2ccccn2)cn1
[1]
  fold change (FC): 1.3
[2]
  Efficacy: 58.5%
[3]
  EC50: 79 nM

## CC(C)(C)CNC(=O)c1ccc(C#Cc2cccc(F)c2)cn1
[4]
  Emax: 9.5%
[5]; read-out: EC50
  EC50: 2.57 µM
[2]
  Efficacy: 63.9%
[3]
  EC50: 16.6 nM

## Cc1cc(C(=O)N[C@H](C)C(C)(C)O)ncc1C#Cc1cccc(F)c1
[2]
  Efficacy: 66.6%
[3]
  EC50: 242 nM

## C[C@@H](NC(=O)c1ccc(C#Cc2cccc(F)c2)cn1)C(C)(C)C
[4]
  Emax: 31.2%
[5]; read-out: EC50
  EC50: 2.75 µM
[2]
  Efficacy: 66%
[3]
  EC50: 17.8 nM

## C[C@@H](NC(=O)c1nc(C#Cc2cccc(F)c2)cs1)C(C)(C)O
[4]
  Emax: 26.1%
[5]; read-out: EC50
  EC50: 4.78 µM
[2]
  Efficacy: 62.1%
[3]
  EC50: 33.5 nM

## C[C@@H](NC(=O)c1ccc(C#CC2CCCC2)cn1)C(C)(C)O
[4]
  Emax: 14.8%
[5]; read-out: EC50
  EC50: 9.75 µM
[2]
  Efficacy: 63.7%
[3]
  EC50: 93.3 nM

## C[C@@H](NC(=O)c1ccc(C#Cc2cccnc2)cn1)C(C)(C)O
[4]
  Emax: 25.9%
[5]; read-out: EC50
  EC50: 9.3 µM
[2]
  Efficacy: 71.5%
[3]
  EC50: 344 nM

## Cc1cccc(C#Cc2ccc(C(=O)N[C@H](C)C(C)(C)O)nc2)c1
[4]
  Emax: 20.8%
[5]; read-out: EC50
  EC50: 1.36 µM
[2]
  Efficacy: 68.6%
[3]
  EC50: 6.5 nM

## Cc1ccccc1C#Cc1ccc(C(=O)N[C@H](C)C(C)(C)O)nc1
[4]
  Emax: 24.1%
[5]; read-out: EC50
  EC50: 12.4 µM
[2]
  Efficacy: 59.9%
[3]
  EC50: 217 nM

## O=C(NCC(F)(F)F)c1ccc(C#Cc2cccc(F)c2)cn1
[4]
  Emax: 5.8%
[5]; read-out: EC50
  EC50: 10.7 µM
[2]
  Efficacy: 67%
[3]
  EC50: 224 nM

## C[C@@H](NC(=O)c1ccc(C#Cc2ccc(F)cc2F)cn1)C(C)(C)O
[4]
  Emax: 38.2%
[5]; read-out: EC50
  EC50: 3.69 µM
[2]
  Efficacy: 61.2%
[3]
  EC50: 26.6 nM

## C[C@@H](NC(=O)c1ccc(C#Cc2cccc(F)c2)nn1)C(C)(C)O
[4]
  Emax: 16.5%
[5]; read-out: EC50
  EC50: 2.12 µM
[2]
  Efficacy: 70.2%
[3]
  EC50: 21.9 nM

## C[C@@H](NC(=O)c1ccc(C#Cc2cc(F)ccn2)cn1)C(C)(C)O
[4]
  Emax: 33%
[5]; read-out: EC50
  EC50: 3.98 µM
[2]
  Efficacy: 66.2%
[3]
  EC50: 36 nM

## CC(C)(O)CNC(=O)c1ccc(C#Cc2cccc(F)c2)cn1
[4]
  Emax: 20%
[5]; read-out: EC50
  EC50: 4.02 µM
[2]
  Efficacy: 61.5%
[3]
  EC50: 34.6 nM

## C[C@@H](NC(=O)c1ccc(C#Cc2cc(F)cc(F)c2)cn1)C(C)(C)O
[4]
  Emax: 37.9%
[5]; read-out: EC50
  EC50: 3.67 µM
[2]
  Efficacy: 61.6%
[3]
  EC50: 58.2 nM

## C[C@@H](NC(=O)c1ncc(C#Cc2cccc(F)c2)cn1)C(C)(C)O
[4]
  Emax: 19.2%
[5]; read-out: EC50
  EC50: 4.13 µM
[2]
  Efficacy: 64.1%
[3]
  EC50: 47.6 nM

## C[C@@H](NC(=O)c1ccc(C#Cc2cccc(F)c2)cc1)C(C)(C)O
[4]
  Emax: 43.6%
[5]; read-out: EC50
  EC50: 1.04 µM
[2]
  Efficacy: 53.9%
[3]
  EC50: 7.5 nM

## C[C@@H](NC(=O)c1ccc(C#Cc2ccc(F)cc2)cn1)C(C)(C)O
[4]
  Emax: 38.4%
[5]; read-out: EC50
  EC50: 1.52 µM
[2]
  Efficacy: 66.2%
[3]
  EC50: 12.3 nM

## CCCNC(=O)c1ccc(C#Cc2cccc(F)c2)cn1
[4]
  Emax: 8.3%
[5]; read-out: EC50
  EC50: 3.01 µM
[2]
  Efficacy: 65.9%
[3]
  EC50: 34.4 nM

## Cc1nc(C#Cc2ccc(C(=O)N[C@H](C)C(C)(C)O)nc2)cs1
[1]
  fold change (FC): 1.6
[2]
  Efficacy: 66.6%
[3]
  EC50: 58.4 nM

## C[C@@H](NC(=O)c1cnc(C#Cc2cccc(F)c2)cn1)C(C)(C)O
[4]
  Emax: 17.2%
[5]; read-out: EC50
  EC50: 3.04 µM
[2]
  Efficacy: 64.4%
[3]
  EC50: 12.5 nM

## C[C@@H](NC(=O)c1ccc(C#CC2CC2)cn1)C(C)(C)O
[2]
  Efficacy: 63.4%
[3]
  EC50: 1290 nM

## CC(C)(CO)NC(=O)c1ccc(C#Cc2cccc(F)c2)cn1
[4]
  Emax: 9.3%
[5]; read-out: EC50
  EC50: 0.729 µM
[2]
  Efficacy: 60.9%
[3]
  EC50: 7.9 nM

## C[C@@H](NC(=O)c1ccc(C#Cc2cccc(F)c2)cn1)C(C)(C)F
[4]
  Emax: 42.8%
[5]; read-out: EC50
  EC50: 2.06 µM
[2]
  Efficacy: 68.6%
[3]
  EC50: 5.3 nM

## C[C@@H](NC(=O)c1ccc(C#Cc2cccc(F)n2)cn1)C(C)(C)O
[4]
  Emax: 8.3%
[5]; read-out: EC50
  EC50: 1.3 µM
[2]
  Efficacy: 63%
[3]
  EC50: 13.6 nM

## CC(C)[C@@H](C)NC(=O)c1ccc(C#Cc2cccc(F)c2)cn1
[4]
  Emax: 22.5%
[5]; read-out: EC50
  EC50: 1.47 µM
[2]
  Efficacy: 69.3%
[3]
  EC50: 4.5 nM

## C[C@@H](NC(=O)c1ccc(C#Cc2ccccc2)cn1)C(C)(C)O
[4]
  Emax: 43.2%
[5]; read-out: EC50
  EC50: 0.874 µM
[2]
  Efficacy: 60.9%
[3]
  EC50: 4.1 nM

## C[C@H](NC(=O)c1ccc(C#Cc2cccc(F)c2)cn1)C(C)(C)C
[4]
  Emax: 20%
[5]; read-out: EC50
  EC50: 5.4 µM
[2]
  Efficacy: 70.8%
[3]
  EC50: 51.9 nM

## C[C@@H](NC(=O)c1ccc(C#Cc2ccncc2)cn1)C(C)(C)O
[4]
  Emax: 22.4%
[5]; read-out: EC50
  EC50: 4.66 µM
[2]
  Efficacy: 66.6%
[3]
  EC50: 43 nM

## CC(C)(C)NC(=O)c1ccc(C#Cc2cccc(F)c2)cn1
[3]
  EC50: 2.6 nM

## CC1(CCNC(=O)c2ccc(C#Cc3cccc(F)c3)cn2)COC1
[4]
  Emax: 16.3%
[5]; read-out: EC50
  EC50: 2.84 µM
[2]
  Efficacy: 65.7%
[3]
  EC50: 47.3 nM

## C[C@@H](NC(=O)c1ccc(C#Cc2ccccc2F)cn1)C(C)(C)O
[4]
  Emax: 29.6%
[5]; read-out: EC50
  EC50: 1.16 µM
[2]
  Efficacy: 60%
[3]
  EC50: 8 nM

## C[C@H](NC(=O)c1ccc(C#Cc2cccc(F)c2)cn1)C(F)(F)F
[4]
  Emax: 21.4%
[5]; read-out: EC50
  EC50: 1.39 µM
[2]
  Efficacy: 60.8%
[3]
  EC50: 21.9 nM
